Results as given in article PMC4160413 (Cancer cell, 2014).
Where two headings read alike, the source gives them in different places.

What was measured:
MYCN [1] = test: Immunoblot of MYCN protein in SK-N-BE; type: cell-based; conditions: SK-N-BE(2) cells, 1 μM, 24 hr
Aurora A = biological target: T1, Aurora A (Homo sapiens, UniProt O14965, T287D); test: In vitro kinase assay with purified Aurora A protein; type: biochemical; conditions: structure-activity comparison
T1 sequence (O14965 123-390 T287D): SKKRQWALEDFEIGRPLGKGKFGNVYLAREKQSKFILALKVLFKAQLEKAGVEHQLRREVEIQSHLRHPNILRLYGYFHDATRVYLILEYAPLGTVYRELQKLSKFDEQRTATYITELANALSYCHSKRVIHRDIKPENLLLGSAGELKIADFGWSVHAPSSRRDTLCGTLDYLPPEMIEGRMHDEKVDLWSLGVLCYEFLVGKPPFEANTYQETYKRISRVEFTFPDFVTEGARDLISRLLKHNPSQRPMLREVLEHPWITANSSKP

MYCN-Aurora A complex = biological target: T2, MYCN-Aurora A complex (Homo sapiens, UniProt O14965); test: MYCN immunoprecipitation; type: cell-based; conditions: for dissociation of the MYCN-Aurora A complex: IMR32 cells, 2 hr drug, MG-132 4 hr
T2 sequence (O14965 1-403): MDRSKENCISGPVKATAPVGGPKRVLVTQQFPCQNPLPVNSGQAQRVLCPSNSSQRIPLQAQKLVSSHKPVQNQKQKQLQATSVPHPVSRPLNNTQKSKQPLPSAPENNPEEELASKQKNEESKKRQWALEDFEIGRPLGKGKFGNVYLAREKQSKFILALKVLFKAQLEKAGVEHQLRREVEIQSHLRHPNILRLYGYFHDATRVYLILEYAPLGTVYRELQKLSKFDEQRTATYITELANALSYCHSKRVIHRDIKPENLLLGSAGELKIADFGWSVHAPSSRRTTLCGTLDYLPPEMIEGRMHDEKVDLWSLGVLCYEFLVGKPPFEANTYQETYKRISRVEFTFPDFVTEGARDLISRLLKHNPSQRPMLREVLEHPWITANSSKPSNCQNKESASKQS

SK-N-BE(2) cells = test: Cell cycle by flow cytometry; type: cell-based
In short: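 SK-N-BE(2) cells in RPMI with 10% FBS, exposed to test compound for the stated time. EdU pulse before harvest: 2 hours per methods, 1 hr in the 6 hr, 1 μM experiment. Detection used the Click-iT EdU flow kit plus propidium iodide staining, read on a FACSCalibur. Gating was done in Cytobank.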

[2] = system: MYCN-amplified SMS-KCN xenografts; test: MYCN-amplified SMS-KCN neuroblastoma xenograft; type: in vivo, mice; conditions: 60 mg/kg for 2 days
In short: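 NOD scid gamma mice received 10⁶ SMS-KCN cells in growth media with 50% Geltrex, implanted into the renal capsule. Tumors were palpable at 21 days post implantation. Mice were then dosed at 60 mg/kg for two days, and tumors were harvested and flash frozen. MYCN protein was measured by immunoblot and compared by two-tailed Student's t-test (mean ± SEM).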

[3] = system: MYCN-expressing SHH-subtype medulloblastoma allograft; test: SHH-subtype medulloblastoma subcutaneous allograft; type: in vivo, mice; conditions: 25 mg/kg twice per week
In short: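 Homozygous nu/nu mice carried flank subcutaneous allografts of SHH-subtype MYCN-expressing medulloblastoma (10⁶ cells per mouse). Dosing began at 25 mm³ tumor volume (~14 days): vehicle (5% DMSO in PEG300; n=6) or 25 mg/kg (formulated at 7.5 mg/ml; n=4), intraperitoneally twice weekly for up to three weeks. Endpoint was 2.0 cm maximum tumor length. Tumor burden compared by two-tailed t-test, survival by log-rank test.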

[4] = system: GFP- and MYCN-transduced SH-EP neuroblastoma cells; test: Viability of SHEP cells transduced with MYCN or GFP, 72 hr; type: cell-based; conditions: MYCN- vs GFP-transduced SH-EP
MYCN [5] = test: Immunoblot of MYCN in SHEP cells expressing MYCN WT or T58A/S62A; type: cell-based; conditions: 24 hr; for wild-type MYCN protein level: SHEP MYCN WT
[6] = system: Kelly MYCN-amplified neuroblastoma cells; test: CyQUANT viability assay, 72 hr, Kelly; type: cell-based; conditions: read-out: cellular EC50 at 72 hr
[7] = Pharmacokinetic study in mice; type: in vivo
In short: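 Test compound formulated at 20 mg/ml in 7.5% DMSO / 92.5% PEG300 and given to mice. Compound levels determined by LC-MS/MS.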

[8] = system: SK-N-BE(2) MYCN-amplified neuroblastoma cells; test: CyQUANT viability assay, 72 hr, SK-N-BE; type: cell-based; conditions: read-out: cellular EC50 at 72 hr
[9] = system: panel 169 distinct tumor-derived cell lines; test: Screen of 169 tumor-derived cell lines; type: cell-based; conditions: for susceptibility of MYCN-amplified versus non-amplified cell lines: 93 lines with MYCN copy number
[10] = same dose (20 mg/kg); ref Carol et al., 2011; cited from earlier work
MYCN and p-Histone H3 = test: Immunoblot screen of MYCN and p-H3 in Kelly cells; type: cell-based; conditions: 1 μM, 24 hr
In short: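 Kelly cells in RPMI with 10% FBS, given one of 32 compounds at 1 μM for 24 hr. Lysis in Cell Signaling buffer with 1% SDS, then sonication and boiling in LDS sample buffer. Immunoblots probed for MYCN, Histone H3, P-Histone H3 (S10), Aurora A and GAPDH. Bands quantified by densitometry and expressed as percent of untreated control.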

[11] = CD532 1 μM 4 hr, MLN8237 0.1 μM 4 hr, JQ1 2 μM 24 hr

| Compound | efficacy against MYCN (MYCN loss) relative to CD532 (MYCN [1]) | cell-free potency against Aurora A relative to CD532 (Aurora A) | dissociation of the MYCN-Aurora A complex (MYCN-Aurora A complex) | cell cycle effect (SK-N-BE(2) cells; 1 μM, 4 or 6 hr) | cell cycle effect (SK-N-BE(2) cells; [11]) | wild-type MYCN protein level (MYCN [5]) | susceptibility of MYCN-amplified versus non-amplified cell lines [9] | Histone H3 phosphorylation (MYCN and p-Histone H3) | MYCN protein level (MYCN and p-Histone H3) | also measured |
| --- | --- | --- | --- | --- | --- | --- | --- | --- | --- | --- |
| Cc1cc(Nc2cc(C3CCCC3)[nH]n2)nc(Nc2ccc(NC(=O)Nc3cccc(C(F)(F)F)c3)cc2)n1 [CD15] | maintained | maintained |  |  |  |  |  |  |  |  |
| O=C(Nc1ccccc1)Nc1ccc(Nc2nccc(Nc3cc(C4CCCC4)[nH]n3)n2)cc1 [CD25] | less effective than CD532 | retained potency |  |  |  |  |  |  |  |  |
| O=C(Nc1ccc(Nc2nccc(Nc3cc(C4CCCC4)[nH]n3)n2)cc1)Nc1cccc(C(F)(F)F)c1 [CD532] |  |  | dose-dependent and complete dissociation | potent loss of S-phase entry | rapid and potent loss of S-phase | dose-dependently decreased | significantly more susceptible |  |  | MYCN-MAX binding (MYCN-Aurora A complex; specificity control): did not affect; MYCN protein level in xenograft tumors [2]: decreased levels of MYCN protein; tolerability of dosing regimen [3]: without obvious short or long-term toxicity or weight loss; MYCN levels in tumors ([3]; intraperitoneal): substantially reduced MYCN levels; survival ([3]; intraperitoneal): extended survival; tumor burden ([3]; intraperitoneal): reduced tumor burden; effect of MYCN transduction on sensitivity [4]: conferred sensitivity; MYCN T58A/S62A protein degradation (MYCN [5]; SHEP MYCN T58A/S62A): less effective; EC50 [6]: 147 nM; serum half-life [7]: ~ 1.5 hr; AUC0-24 ([7]; 20 mg/kg): 27 µM·h; EC50 [8]: 223 nM; EC50s in cell line panel ([9]; most cell lines): nanomolar range |
| Cc1sc2c(c1C)C(c1ccc(Cl)cc1)=N[C@@H](CC(=O)OC(C)(C)C)c1nnc(C)n1-2 [JQ1, reference compound] |  |  |  |  | downregulation of MYCN, blockade of S-phase entry, and accumulation of cells in G0/G1 |  | significantly more susceptible |  |  |  |
| COc1cc(Nc2ncc3c(n2)-c2ccc(Cl)cc2C(c2c(F)cccc2OC)=NC3)ccc1C(=O)O [MLN8237] |  |  | only modestly disrupted | G2/M arrest | accumulation of cells in G2 and M phase |  |  | blocked Histone H3 phosphorylation | very modest effects | AUC0-24 [10]: 78.4 µM·h |
| Cc1cc(Nc2cc(N3CCN(C)CC3)nc(Sc3ccc(NC(=O)C4CC4)cc3)n2)[nH]n1 [VX-680] |  |  |  | G2/M arrest |  | little effect |  | blocked Histone H3 phosphorylation | very modest effects |  |
